# ChEMBL document CHEMBL4706490, “New activators of eIF2α Kinase Heme-Regulated Inhibitor (HRI) with improved biophysical properties” (Eur J Med Chem, 2020)
# Active and inactive are the calls of the source. No cut-off for these calls is given here.
# Tests used:
# [1] = Antiproliferative activity against human CRL-2813 cells assessed as inhibition of cell growth measured after 5 days by SRB assay; type: functional, cell-based
# Method in brief: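 CRL-2813 cells in 96-well plates were kept for 5 days with 0.5 to 20 µM compound, then fixed in cold 10% trichloroacetic acid and stained with sulforhodamine B; bound dye absorbance was read. Percent growth was calculated as 100×[(T−T0)/(C−T0)] using day 5 treated, control and time-zero readings. IC50 is the concentration giving 50% growth inhibition.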
# [2] = target: Eukaryotic translation initiation factor 2 subunit 1 (Homo sapiens) (UniProt P05198); test: Activation of eIF2alpha (unknown origin) assessed as fold stimulation ATF-4 surrogate eIF2alpha phosphorylation at 5 uM cell based Dual luciferase reporter assay; settings: filed as activator
# Method in brief: (§1)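 Cells stably expressing firefly and renilla luciferase reporters were treated in 96-well plates at 10, 5, 2.5 and 1.25 µM and read with a dual glow luciferase kit. The firefly/renilla (F/R) ratio of each well was normalized to vehicle (DMSO) wells on the same plate, set at 1. Dose-response curves used triplicate points fitted to a logistic sigmoidal model.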
# [3] = target: Eukaryotic translation initiation factor 2 subunit 1 (Homo sapiens) (UniProt P05198); test: Activation of eIF2alpha (unknown origin) assessed as fold stimulation ATF-4 surrogate eIF2alpha phosphorylation at 1.25 uM cell based Dual luciferase reporter assay; settings: filed as activator; method in brief: as §1
# CRL-2813 = test: Effect on p27Kip1 expression in human CRL-2813 cells at 5 uM measured after 8 hrs Western blot analysis; type: functional, cell-based
# Method in brief: (§2)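 CRL-2813 melanoma cells were grown in serum-containing, antibiotic-free medium to 70% confluence and treated with 5 µM compound for 8 hours. Lysates were made in M-PER on ice, protein was normalized by BCA, and samples were separated by SDS-PAGE. Blots were probed for CHOP, p27Kip1, cyclin D1 and β-actin.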
# [4] = target: Eukaryotic translation initiation factor 2 subunit 1 (Homo sapiens) (UniProt P05198); test: Activation of eIF2alpha in human CRL-2813 cells assessed as eIF2alpha phosphorylation at 5 uM measured after 2 hrs Western blot analysis; type: cell-based
# Method in brief: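 Adherent human melanoma CRL-2813 cells were grown in serum-containing, antibiotic-free medium to 70% confluence and exposed to 5 µM compound or vehicle for 2 hours. Cells were lysed in M-PER on ice, and protein was quantified by BCA and boiled in Laemmli buffer. Lysates were run on SDS-PAGE and immunoblotted for phospho-Ser51 eIF2α, total eIF2α and β-actin.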
# MCF7 = test: Antiproliferative activity against human MCF7 cells transfected with HRI siRNA at 0.27 to 10 uM after 3 days by SRB assay; settings: dose 0.27-10 µM, time 3.0 day
# [5] = target: Eukaryotic translation initiation factor 2 subunit 1 (Homo sapiens) (UniProt P05198); test: Activation of eIF2alpha in human CRL-2813 cells assessed as decrease in cyclin D1 expression at 5 uM measured after 8 hrs Western blot analysis; type: cell-based; method in brief: as §2
# [6] = target: Eukaryotic translation initiation factor 2 subunit 1 (Homo sapiens) (UniProt P05198); test: Activation of eIF2alpha in human CRL-2813 cells assessed as increase in CHOP expression at 5 uM measured after 8 hrs Western blot analysis; type: cell-based; method in brief: as §2
# Eukaryotic translation initiation factor 2 subunit 1 (Homo sapiens), sequence (P05198 whole entry): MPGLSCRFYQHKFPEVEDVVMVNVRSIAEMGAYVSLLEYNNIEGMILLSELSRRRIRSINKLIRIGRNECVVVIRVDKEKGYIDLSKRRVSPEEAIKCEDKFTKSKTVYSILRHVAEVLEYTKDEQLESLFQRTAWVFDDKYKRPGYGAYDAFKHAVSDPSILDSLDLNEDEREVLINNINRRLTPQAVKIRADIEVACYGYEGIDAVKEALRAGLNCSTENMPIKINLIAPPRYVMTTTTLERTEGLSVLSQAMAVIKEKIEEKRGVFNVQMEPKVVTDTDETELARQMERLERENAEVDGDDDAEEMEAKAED
SMILES,"IC50 ([1]; Homo sapiens, CRL2813, 120 h)",fold change (FC) [2],fold change (FC) [3],other results
N#Cc1cc(F)cc(NC(=O)NC2CC(Oc3ccc(C(F)(F)F)cc3)C2)c1 (trans isomer),2.8 µM,5.3,2,–
O=C(Nc1cccc(C(F)(F)F)c1)NC1CC(Oc2ccc(C(F)(F)F)cc2)C1 (trans isomer) [listing 1 of 2 here],–,6.5,2.4,–
O=C(Nc1cccc(C(F)(F)F)c1)NC1CC(Oc2ccc(C(F)(F)F)cc2)C1 (trans isomer) [listing 2 of 2 here],3.4 µM,–,–,–
N#Cc1cccc(NC(=O)NC2CC(Oc3ccc(C(F)(F)F)cc3)C2)c1 (stereo in doubt; trans) [listing 1 of 2 here],–,3.5,1.6,–
N#Cc1cccc(NC(=O)NC2CC(Oc3ccc(C(F)(F)F)cc3)C2)c1 (stereo in doubt; trans) [listing 2 of 2 here],–,–,–,IC50 ([1]; crl-2813): 4.9 µM
N#Cc1cccc(NC(=O)N[C@H]2CC[C@H](Oc3ccc(C(F)(F)F)cc3)C2)c1,6.5 µM,1.6,0.8,–
N#Cc1cc(F)cc(NC(=O)NC2CCC(Oc3ccc(C(F)(F)F)cc3)CC2)c1 (configuration not stated),0.63 µM,9.3,4.6,Activity (CRL-2813): inactive; Activity ([4]; filed as activator): Active; Activity (MCF7): inactive; Activity ([5]; filed as activator): Active; Activity ([6]; filed as activator): Active
N#Cc1cc(NC(=O)NC2CC(Oc3ccc(C(F)(F)F)cc3)C2)cc(C(F)(F)F)c1 (trans isomer) [listing 1 of 2 here],–,10,4.4,Activity (CRL-2813): inactive; Activity ([4]; filed as activator): Active; Activity (MCF7): inactive; Activity ([5]; filed as activator): Active; Activity ([6]; filed as activator): Active
N#Cc1cc(NC(=O)NC2CC(Oc3ccc(C(F)(F)F)cc3)C2)cc(C(F)(F)F)c1 (cis isomer),–,8.4,4.3,–
Cc1ccc(F)cc1NC(=O)NC1CCC(Oc2ccc(C(F)(F)F)cc2)CC1 (configuration not stated),5.3 µM,1.5,1.8,Activity (CRL-2813): inactive; Activity ([4]; filed as activator): Active; Activity ([5]; filed as activator): Active; Activity ([6]; filed as activator): Active
O=C(Nc1ccc(F)c(F)c1)NC1CC(Oc2ccc(C(F)(F)F)cc2)C1 (trans isomer),5.5 µM,4.5,2.2,–
N#Cc1cccc(NC(=O)NC2CC(Oc3ccc(C(F)(F)F)cc3)C2)c1 (stereo in doubt; cis) [listing 1 of 2 here],–,–,–,IC50 ([1]; crl-2813): > 10 µM
N#Cc1ccc(F)c(NC(=O)NC2CCC(Oc3ccc(C(F)(F)F)cc3)CC2)c1 (configuration not stated),> 10 µM,1.5,1,Activity (CRL-2813): inactive; Activity [4]: inactive; Activity [5]: inactive; Activity [6]: inactive
O=C(Nc1cccc(C(F)(F)F)c1)NC1CC(Oc2ccc(C(F)(F)F)cc2)C1 (cis isomer) [listing 1 of 2 here],–,6.2,1.2,–
N#Cc1ccc(NC(=O)NC2CCC(Oc3ccc(C(F)(F)F)cc3)CC2)cc1F (trans isomer),0.46 µM,10.4,5.5,Activity (CRL-2813): inactive; Activity ([4]; filed as activator): Active; Activity (MCF7): inactive; Activity ([5]; filed as activator): Active; Activity ([6]; filed as activator): Active
O=C(Nc1cccc(C(F)(F)F)c1)N[C@H]1CC[C@H](Oc2ccc(C(F)(F)F)cc2)C1,2.5 µM,7,1.2,–

SMILES,"IC50 ([1]; Homo sapiens, CRL2813, 120 h)",fold change (FC) [2],fold change (FC) [3],other results
N#Cc1cccc(NC(=O)NC2CCC(Oc3ccc(C(F)(F)F)cc3)CC2)c1 (configuration not stated),1.6 µM,6.1,1.9,–
N#Cc1cc(NC(=O)NC2CCC(Oc3ccc(C(F)(F)F)cc3)CC2)ccc1F (configuration not stated),1.4 µM,6.1,3.7,–
N#Cc1cc(NC(=O)N[C@H]2CC[C@H](Oc3ccc(C(F)(F)F)cc3)C2)cc(C(F)(F)F)c1,1.2 µM,8.3,3.1,–
O=C(Nc1ccc(F)c(F)c1)N[C@H]1CC[C@H](Oc2ccc(C(F)(F)F)cc2)C1,5.2 µM,3.5,0.9,–
N#Cc1ccc(NC(=O)NC2CCC(Oc3ccc(C(F)(F)F)cc3)CC2)c(F)c1 (configuration not stated),1.4 µM,6.2,2.4,–
N#Cc1cc(NC(=O)NC2CCC(Oc3ccc(C(F)(F)F)cc3)CC2)cc(C(F)(F)F)c1 (configuration not stated),0.35 µM,13.8,5.7,Activity (CRL-2813): inactive; Activity ([4]; filed as activator): Active; Activity (MCF7): inactive; Activity ([5]; filed as activator): Active; Activity ([6]; filed as activator): Active
O=C(Nc1cccc(C(F)(F)F)c1)NC1CCC(Oc2ccc(C(F)(F)F)cc2)CC1 (configuration not stated),0.9 µM,9.2,3.6,–
N#Cc1cc(NC(=O)NC2CC(Oc3ccc(C(F)(F)F)cc3)C2)cc(C(F)(F)F)c1 (trans isomer) [listing 2 of 2 here],0.9 µM,–,–,–
Cc1ccc(F)cc1NC(=O)N[C@H]1CC[C@H](Oc2ccc(C(F)(F)F)cc2)C1,8 µM,1.3,1.4,–
O=C(Nc1ccc(F)c(F)c1)NC1CCC(Oc2ccc(C(F)(F)F)cc2)CC1 (trans isomer),1.3 µM,5.6,2.9,–
N#Cc1cc(F)cc(NC(=O)N[C@H]2CC[C@H](Oc3ccc(C(F)(F)F)cc3)C2)c1,1.9 µM,8,2.4,–
N#Cc1cccc(NC(=O)NC2CC(Oc3ccc(C(F)(F)F)cc3)C2)c1 (stereo in doubt; cis) [listing 2 of 2 here],–,0.9,1.1,–
O=C(Nc1cccc(F)c1F)NC1CCC(Oc2ccc(C(F)(F)F)cc2)CC1 (configuration not stated),1.6 µM,9.9,4.7,Activity (CRL-2813): inactive; Activity ([4]; filed as activator): Active; Activity ([5]; filed as activator): Active; Activity ([6]; filed as activator): Active
O=C(Nc1cccc(C(F)(F)F)c1)NC1CC(Oc2ccc(C(F)(F)F)cc2)C1 (cis isomer) [listing 2 of 2 here],–,–,–,IC50 ([1]; crl-2813): 2.6 µM
O=C(Nc1cccc(F)c1F)NC1CC(Oc2ccc(C(F)(F)F)cc2)C1 (trans isomer),2.3 µM,6.2,0.8,–
Cc1ccc(F)cc1NC(=O)NC1CC(Oc2ccc(C(F)(F)F)cc2)C1 (configuration not stated),> 10 µM,1.4,0.7,–
